{"source": "ChEMBL document CHEMBL1122861", "about": "“Synthesis and activity profiles of novel cyclic opioid peptide monomers and dimers” (J Med Chem, 1985)", "key": {"[1]": {"species": "Cavia porcellus", "test": "Tested for inhibition of electrically evoked contractions of the guinea pig ileum(GPI).", "type": "functional", "outline": "(§1)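 Isolated tissue bioassay, electrically evoked contractions; inhibition measured. A log dose–response curve with [Leu5]enkephalin as standard was run on each ileum or vas preparation. Test-peptide IC50 values were normalized against that standard by a published procedure. Mean of three determinations ±SEM.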"}, "[2]": {"species": "Mus musculus", "test": "Tested for inhibition of electrically evoked contractions of the mouse vas deferens(MVD).", "type": "functional", "outline": "as §1"}, "[3]": {"biological_target": "Delta-type opioid receptor (Rattus norvegicus, UniProt P33533)", "sequence (P33533 whole entry)": "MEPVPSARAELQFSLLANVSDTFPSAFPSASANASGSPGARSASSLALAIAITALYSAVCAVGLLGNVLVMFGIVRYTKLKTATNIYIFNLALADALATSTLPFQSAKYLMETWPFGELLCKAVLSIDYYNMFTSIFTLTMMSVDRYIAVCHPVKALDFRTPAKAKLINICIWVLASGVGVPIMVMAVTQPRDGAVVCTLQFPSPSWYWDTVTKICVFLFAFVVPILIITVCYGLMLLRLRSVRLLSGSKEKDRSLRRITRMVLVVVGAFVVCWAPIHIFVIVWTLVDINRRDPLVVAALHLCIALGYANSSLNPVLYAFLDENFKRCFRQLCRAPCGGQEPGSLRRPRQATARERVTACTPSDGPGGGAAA", "test": "Displacement of [3H]DSLET from Opioid receptor delta 1 from rat brain homogenate", "type": "tissue-based"}, "[4]": {"biological_target": "Mu-type opioid receptor (Rattus norvegicus, UniProt P33535)", "sequence (P33535 whole entry)": "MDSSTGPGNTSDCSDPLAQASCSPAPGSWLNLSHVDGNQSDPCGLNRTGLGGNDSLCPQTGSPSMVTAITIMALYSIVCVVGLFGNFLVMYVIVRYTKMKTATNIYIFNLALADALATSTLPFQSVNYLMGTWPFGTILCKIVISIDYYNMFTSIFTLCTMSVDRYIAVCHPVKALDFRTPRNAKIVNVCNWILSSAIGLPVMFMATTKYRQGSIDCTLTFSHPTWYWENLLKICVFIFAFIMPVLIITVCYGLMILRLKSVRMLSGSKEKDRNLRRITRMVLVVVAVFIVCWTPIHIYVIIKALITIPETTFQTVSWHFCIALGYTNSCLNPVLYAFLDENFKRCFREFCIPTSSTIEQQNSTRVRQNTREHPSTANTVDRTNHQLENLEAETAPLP", "test": "Evaluated for its ability to displace [3H]DAGO binding to Opioid receptor mu 1 from rat brain homogenate", "type": "tissue-based"}, "[5]": {"species": "Cavia porcellus", "test": "Tested for sensitivity to naloxone in the guinea pig ileum assay.", "type": "functional", "outline": "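Electrically stimulated guinea pig ileum. IC50 was determined with and without a fixed 5 nM naloxone. Ke for naloxone as antagonist was derived from the ratio of those IC50 values.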"}}, "note": "Where a SMILES comes first, the peptide text is derived from it. Bridges are numbered along the chain shown (N, C = ends). [ ]: non-standard residue; d: D form. Orn = NCCC[C@H](N)C(=O)O", "data": [{"smiles": "NC(=O)[C@@H]1CCCNC(=O)C[C@@H](NC(=O)[C@@H](N)Cc2ccc(O)cc2)C(=O)N[C@@H](Cc2ccccc2)C(=O)N[C@H](C(N)=O)CCCNC(=O)C[C@@H](NC(=O)[C@@H](N)Cc2ccc(O)cc2)C(=O)N[C@@H](Cc2ccccc2)C(=O)N1", "note": "[listing 1 of 2 here]", "values": [{"measurement": "IC50", "setting": "[1]", "result": 1160, "unit": "nM"}, {"measurement": "IC50", "setting": "[2]", "result": 579, "unit": "nM"}, {"measurement": "Ki", "setting": "[3]", "result": 129, "unit": "nM"}, {"measurement": "Ki", "setting": "[4]", "result": 85.9, "unit": "nM"}]}, {"smiles": "NC(=O)[C@@H]1CCCNC(=O)C[C@@H](NC(=O)[C@@H](N)Cc2ccc(O)cc2)C(=O)N[C@@H](Cc2ccccc2)C(=O)N1", "note": "(H-Y[dD]F[Orn]-NH2; lactam 2-4) [listing 1 of 2 here]", "values": [{"measurement": "IC50", "setting": "[1]", "result": 522, "unit": "nM"}, {"measurement": "IC50", "setting": "[2]", "result": 8570, "unit": "nM"}]}, {"smiles": "NC(=O)[C@@H]1CCC(=O)NCCC[C@@H](NC(=O)[C@@H](N)Cc2ccc(O)cc2)C(=O)NCC(=O)N1", "values": [{"measurement": "IC50", "setting": "[1]", "result": 8750, "unit": "nM"}, {"measurement": "IC50", "setting": "[2]", "result": "> 40000", "unit": "nM"}, {"measurement": "Ki", "setting": "[3]", "result": 4990, "unit": "nM"}, {"measurement": "Ki", "setting": "[4]", "result": 1760, "unit": "nM"}]}, {"smiles": "NC(=O)[C@@H]1CCCNC(=O)C[C@@H](NC(=O)[C@@H](N)Cc2ccc(O)cc2)C(=O)N[C@@H](Cc2ccccc2)C(=O)N1", "note": "(H-Y[dD]F[Orn]-NH2; lactam 2-4) [listing 2 of 2 here]", "values": [{"measurement": "Ke", "setting": "[5]", "result": 1.28, "unit": "nM"}]}, {"smiles": "NC(=O)[C@@H]1CCCCNC(=O)CC[C@@H](NC(=O)[C@@H](N)Cc2ccc(O)cc2)C(=O)N[C@@H](Cc2ccccc2)C(=O)N1", "note": "[listing 1 of 2 here]", "values": [{"measurement": "IC50", "setting": "[1]", "result": 7.99, "unit": "nM"}, {"measurement": "IC50", "setting": "[2]", "result": 101, "unit": "nM"}, {"measurement": "Ki", "setting": "[3]", "result": 49.3, "unit": "nM"}, {"measurement": "Ki", "setting": "[4]", "result": 0.994, "unit": "nM"}]}, {"smiles": "NC(=O)[C@@H]1CCC(=O)NCCCC[C@@H](NC(=O)[C@@H](N)Cc2ccc(O)cc2)C(=O)N[C@@H](Cc2ccccc2)C(=O)N1", "note": "[listing 1 of 2 here]", "values": [{"measurement": "IC50", "setting": "[1]", "result": 2.93, "unit": "nM"}, {"measurement": "IC50", "setting": "[2]", "result": 5.21, "unit": "nM"}, {"measurement": "Ki", "setting": "[3]", "result": 4.36, "unit": "nM"}, {"measurement": "Ki", "setting": "[4]", "result": 1.43, "unit": "nM"}]}, {"smiles": "NC(=O)[C@@H]1CCC(=O)NCCCC[C@@H](NC(=O)[C@@H](N)Cc2ccc(O)cc2)C(=O)N[C@@H](Cc2ccccc2)C(=O)N1", "note": "[listing 2 of 2 here]", "values": [{"measurement": "Ke", "setting": "[5]", "result": 1.8, "unit": "nM"}]}, {"smiles": "CC(C)C[C@@H]1NC(=O)[C@H](NC(=O)[C@@H](N)Cc2ccc(O)cc2)CCCNC(=O)C[C@@H](C(N)=O)NC1=O", "values": [{"measurement": "IC50", "setting": "[1]", "result": 5410, "unit": "nM"}, {"measurement": "IC50", "setting": "[2]", "result": 40400, "unit": "nM"}, {"measurement": "Ki", "setting": "[3]", "result": 8160, "unit": "nM"}, {"measurement": "Ki", "setting": "[4]", "result": 6800, "unit": "nM"}]}, {"smiles": "NC(=O)[C@@H]1CC(=O)NCCC[C@@H](NC(=O)[C@@H](N)Cc2ccc(O)cc2)C(=O)N[C@@H](Cc2ccccc2)C(=O)N[C@H](C(N)=O)CC(=O)NCCC[C@@H](NC(=O)[C@@H](N)Cc2ccc(O)cc2)C(=O)N[C@@H](Cc2ccccc2)C(=O)N1", "note": "[listing 1 of 2 here]", "values": [{"measurement": "IC50", "setting": "[1]", "result": 111, "unit": "nM"}, {"measurement": "IC50", "setting": "[2]", "result": 99.1, "unit": "nM"}, {"measurement": "Ki", "setting": "[3]", "result": 42.2, "unit": "nM"}, {"measurement": "Ki", "setting": "[4]", "result": 25.6, "unit": "nM"}]}, {"smiles": "NC(=O)[C@@H]1CC(=O)NCCC[C@@H](NC(=O)[C@@H](N)Cc2ccc(O)cc2)C(=O)N[C@@H](Cc2ccccc2)C(=O)N[C@H](C(N)=O)CC(=O)NCCC[C@@H](NC(=O)[C@@H](N)Cc2ccc(O)cc2)C(=O)N[C@@H](Cc2ccccc2)C(=O)N1", "note": "[listing 2 of 2 here]", "values": [{"measurement": "Ke", "setting": "[5]", "result": 1.36, "unit": "nM"}]}, {"smiles": "NC(=O)[C@@H]1CCCNC(=O)C[C@@H](NC(=O)[C@@H](N)Cc2ccc(O)cc2)C(=O)N[C@@H](Cc2ccccc2)C(=O)N[C@H](C(N)=O)CCCNC(=O)C[C@@H](NC(=O)[C@@H](N)Cc2ccc(O)cc2)C(=O)N[C@@H](Cc2ccccc2)C(=O)N1", "note": "[listing 2 of 2 here]", "values": [{"measurement": "Ke", "setting": "[5]", "result": 1.62, "unit": "nM"}]}, {"smiles": "NC(=O)[C@@H]1CCCCNC(=O)CC[C@@H](NC(=O)[C@@H](N)Cc2ccc(O)cc2)C(=O)N[C@@H](Cc2ccccc2)C(=O)N1", "note": "[listing 2 of 2 here]", "values": [{"measurement": "Ke", "setting": "[5]", "result": 0.81, "unit": "nM"}]}]}
